The text below walks through data of ChEMBL document CHEMBL5532690, “Antitubercular activity of 2-mercaptobenzothiazole derivatives targeting Mycobacterium tuberculosis type II NADH dehydrogenase” (RSC Med Chem, 2024).

Assay [1] has as its system Mycobacterium tuberculosis. Put plainly: Antitubercular activity against isoniazid-resistant Mycobacterium tuberculosis mc2 8243 measured after 10 days by liquid broth microdilution assay. Type of assay: functional. The conditions noted are these: mc2 8243, 240 h, time 10 day. The method in brief:
(§1)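 Broth microdilution in 7H9 with glycerol, ADS and 0.05% tyloxapol, supplemented with L-methionine, L-leucine (50 mg L−1 each), L-arginine (200 mg L−1) and D-pantothenate (24 mg L−1). Inoculum was diluted to OD600 0.005 (1.0 × 10^6 CFU ml−1) and added to two-fold serial dilutions. After 10 days at 37 °C, MIC was the lowest concentration without visible turbidity.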
Background: In broth dilution the organism is exposed to a series of concentrations in liquid medium.

For assay [2], the system named is Mycobacterium tuberculosis. The assay can be described thus: Antitubercular activity against rifampicin-resistant Mycobacterium tuberculosis mc2 8247 measured after 10 days by liquid broth microdilution assay. Type of assay: functional. As to conditions: mc2 8247, 240 h, time 10 day. The essentials:
as §1

Assay [3] relates to Mycobacterium tuberculosis. The assay can be described thus: Antitubercular activity against isoniazid and rifampicin resistant Mycobacterium tuberculosis mc2 8259 measured after 10 days by liquid broth microdilution assay. The assay is classed as functional. The conditions noted are these: mc2 8259, 240 h, time 10 day. The essentials:
as §1

Assay [4] concerns Mycobacterium tuberculosis. The assay can be described thus: Inhibition of NDH-2 in Mycobacterium tuberculosis transformed with pMV762-Peredox-mCherry incubated for 24 hrs by fluorimetric assay. The method in brief:
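Peredox-mCherry reporter Mtb was grown in supplemented 7H9 to OD600 0.4–0.6 and inoculated onto compounds, then held at 37 °C for 24 h. Fluorescence was read at ex 400/em 510 nm and ex 587/em 615 nm. The green/red ratio was taken as NADH/NAD+. Triplicates; one-way ANOVA with Dunnett's test.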

The test system of assay [5] is Mycobacterium tuberculosis. Put plainly: Inhibition of NDH-2 in Mycobacterium tuberculosis transformed with pMV762-Peredox-mCherry assessed as change in NADH/NAD+ ratio at 59.16 ug/ml incubated for 24 hrs by fluorimetric assay. The conditions noted are these: dose 59.16 µg/ml.
Assay [6] concerns Mycobacterium tuberculosis. Put plainly: Inhibition of NDH-2 in Mycobacterium tuberculosis transformed with pMV762-Peredox-mCherry assessed as change in NADH/NAD+ ratio at 2.5 ug/ml incubated for 24 hrs by fluorimetric assay. As to conditions: dose 2.5 µg/ml.

In brackets after ≈: the same amount, converted by molar mass. Activity calls are given as the source filed them. No cut-off for these calls is given here.

`CO[C@H]1/C=C/O[C@@]2(C)Oc3c(C)c(O)c4c(O)c(c(/C=N/N5CCN(C)CC5)c(O)c4c3C2=O)NC(=O)/C(C)=C\C=C\[C@H](C)[C@H](O)[C@@H](C)[C@@H](O)[C@@H](C)[C@H](OC(C)=O)[C@@H]1C` [RIFAMPIN]: the MIC90 was 0.12 µg/mL (≈ 0.146 µM) in assay [1], more than 128 µg/mL in assay [2] and more than 128 µg/mL in assay [3].
`O=C(CSc1nc2c(Br)cc(F)cc2s1)NC1CCCCC1`: the MIC90 was determined as 8 µg/mL (≈ 19.8 µM) in assay [1], 4 µg/mL (≈ 9.92 µM) in assay [2] and 8 µg/mL (≈ 19.8 µM) in assay [3].
Consider `O=C(CSc1nc2ccccc2c(=O)[nH]1)NC1CCCCC1`, for which the MIC90 in assay [1] stood at 0.125 µg/mL (≈ 0.394 µM); in assay [2], 0.25 µg/mL (≈ 0.788 µM); in assay [3], 0.125 µg/mL (≈ 0.394 µM).
With `NNC(=O)c1ccncc1` [ISONIAZID], the MIC90 in assay [1] was more than 128 µg/mL; in assay [2], 0.25 µg/mL (≈ 1.82 µM); in assay [3] it was more than 128 µg/mL.
Take `Cc1cc(C)c2nc(SCC(=O)NC3CCCCC3)sc2c1`: the MIC90 amounted to 4 µg/mL (≈ 12 µM) in assay [1], 8 µg/mL (≈ 23.9 µM) in assay [2] and 4 µg/mL (≈ 12 µM) in assay [3]. Also, the inhibition result in assay [4] is “Active”.
For the compound `C=C(C)[C@H]1Cc2c(ccc3c2O[C@@H]2COc4cc(OC)c(OC)cc4[C@@H]2C3=O)O1` [ROTENONE], the inhibition result in assay [5] is “Active”.
Regarding `CC(C)/N=c1\cc2n(-c3ccc(Cl)cc3)c3ccccc3nc-2cc1Nc1ccc(Cl)cc1` [CLOFAZIMINE], the inhibition result in assay [6] was “inactive”.
Consider `CC(C)c1ccc2nc(SCC(=O)NC3CCCCC3)sc2c1`, for which the MIC90 in assay [1], in assay [2] and in assay [3] was 4 µg/mL (≈ 11.5 µM) in each case. In addition, the inhibition result in assay [4] is “Active”.

What is called MIC90 is an inhibitory concentration at the 90% level, which refers to growth in some studies and to a panel of isolates in others. A lower MIC90 goes with higher susceptibility.
